Reference: ChEMBL document CHEMBL4819043, “1,3-Benzodioxole-based fibrate derivatives as potential hypolipidemic and hepatoprotective agents” (2021)
Values belong to the compound of their own block, whether it stands above or below them. The source made the active and inactive calls. No cut-off for these calls is given here.

What was measured:
Mus musculus [1] = experiment: Hypolipidemic activity in KM mouse model of Triton WR 1339-induced hyperlipidemia assessed as reduction in serum TG level at 0.362 mmol/Kg, IG administered for 1 week and measured on day 7; type: functional, organism-based; conditions: time 1.0 weeks
Mus musculus [2] = experiment: Hypolipidemic activity in KM mouse model of Triton WR 1339-induced hyperlipidemia assessed as reduction in serum TC level at 0.362 mmol/Kg, IG administered for 1 week and measured on day 7; type: functional, organism-based; conditions: time 1.0 weeks
Mus musculus [3] = experiment: Hepatoprotective activity against mouse model of HFD-induced hyperlipidemia assessed as decrease in ALT level at 67 mg/kg, IG; type: functional, organism-based
Summary of the method: (§1)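 Mice with high-fat-diet-induced hyperlipidemia, given 67 or 13 mg/kg intragastrically. Serum was assayed for TC, TG, HDL-C and LDL-C, for SOD, GSH-PX and MDA, for IL-6 and TNF-α, and for AST and ALT. Values were compared with the model group. n = 12 per group; mean ± SEM.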

Mus musculus [4] = experiment: Hepatoprotective activity against mouse model of HFD-induced hyperlipidemia assessed as decrease in AST level at 67 mg/kg, IG; type: functional, organism-based; summary of the method: as §1
Mus musculus [5] = experiment: Hypolipidemic activity in KM mouse model of Triton WR 1339-induced hyperlipidemia assessed as reduction in serum TG level at 0.121 mmol/Kg, IG administered for 1 week and measured on day 7 relative to control; type: functional; set-up: scale not given: the % may be the effect or the level left; conditions: time 1 weeks
Mus musculus [6] = experiment: Antioxidant activity in mouse model of HFD-induced hyperlipidemia assessed as increase in GSH-PX level at 67 mg/kg, IG; type: functional, organism-based; summary of the method: as §1
Mus musculus [7] = experiment: Hypolipidemic activity in KM mouse model of Triton WR 1339-induced hyperlipidemia assessed as reduction in serum TC level administered IG for 1 week and measured on day 7 relative to control; type: functional, organism-based; conditions: time 1.0 weeks
Mus musculus [8] = experiment: Antioxidant activity in mouse model of HFD-induced hyperlipidemia assessed as increase in SOD level at 67 mg/kg, IG; type: functional, organism-based; summary of the method: as §1
Mus musculus [9] = experiment: Antioxidant activity in mouse model of HFD-induced hyperlipidemia assessed as decrease in MDA level at 67 mg/kg, IG; type: functional, organism-based; summary of the method: as §1
Mus musculus [10] = experiment: Hypolipidemic activity in mouse model of HFD-induced hyperlipidemia assessed as reduction in serum TG level at 67 mg/kg, IG; type: functional, organism-based; summary of the method: as §1
Mus musculus [11] = experiment: Hypolipidemic activity in KM mouse model of Triton WR 1339-induced hyperlipidemia assessed as reduction in serum TG level at 1.086 mmol/Kg, IG administered for 1 week and measured on day 7 relative to control; type: functional; set-up: scale not given: the % may be the effect or the level left; conditions: time 1 weeks
Mus musculus [12] = experiment: Antiinflammatory activity against mouse model of HFD-induced hyperlipidemia assessed as decrease in IL-6 level at 67 mg/kg, IG; type: functional, organism-based; summary of the method: as §1
Mus musculus [13] = experiment: Hypolipidemic activity in KM mouse model of Triton WR 1339-induced hyperlipidemia assessed as reduction in serum TG level administered IG for 1 week and measured on day 7; type: functional, organism-based; conditions: time 1.0 weeks
Mus musculus [14] = experiment: Antiinflammatory activity against mouse model of HFD-induced hyperlipidemia assessed as decrease in TNF-alpha level at 67 mg/kg, IG; type: functional, organism-based; summary of the method: as §1
Mus musculus [15] = experiment: Hypolipidemic activity in mouse model of HFD-induced hyperlipidemia assessed as reduction in serum TC level at 67 mg/kg, IG; type: functional, organism-based; summary of the method: as §1
Mus musculus [16] = experiment: Hypolipidemic activity in KM mouse model of Triton WR 1339-induced hyperlipidemia assessed as reduction in serum TC level at 0.362 mmol/Kg, IG administered for 1 week and measured on day 7 relative to control; type: functional; set-up: scale not given: the % may be the effect or the level left; conditions: time 1 weeks
Mus musculus [17] = experiment: Hypolipidemic activity in mouse model of HFD-induced hyperlipidemia assessed as reduction in number of lipid droplets in liver at 67 mg/kg, IG by oil red-O staining based assay; type: functional, organism-based
Summary of the method: (§2)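 Livers from mice with high-fat-diet-induced hyperlipidemia, dosed intragastrically at 67 or 13 mg/kg. Liver sections were stained for lipid (oil red O; Sudan III with hematoxylin, 100×), and relative hepatic lipid accumulation was quantified. Mean of six independent experiments ± SEM, compared with the model group.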

Mus musculus [18] = experiment: Hypolipidemic activity in KM mouse model of Triton WR 1339-induced hyperlipidemia assessed as reduction in serum TC level at 0.121 mmol/Kg, IG administered for 1 week and measured on day 7 relative to control; type: functional; set-up: scale not given: the % may be the effect or the level left; conditions: time 1 weeks
Mus musculus [19] = experiment: Hypolipidemic activity in mouse model of HFD-induced hyperlipidemia assessed as reduction in serum LDL-C level at 67 mg/kg, IG; type: functional, organism-based; summary of the method: as §1
Mus musculus [20] = experiment: Hypolipidemic activity in mouse model of HFD-induced hyperlipidemia assessed as increase in serum HDL-C level at 67 mg/kg, IG relative to control; type: functional; summary of the method: as §1
Mus musculus [21] = experiment: Hypolipidemic activity in KM mouse model of Triton WR 1339-induced hyperlipidemia assessed as reduction in serum TG level at 0.362 mmol/Kg, IG administered for 1 week and measured on day 7 relative to control; type: functional; set-up: scale not given: the % may be the effect or the level left; conditions: time 1 weeks
Mus musculus [22] = experiment: Upregulation of PPAR-alpha expression in mouse model of HFD-induced hyperlipidemia at 67 mg/kg, IG by Western blot analysis; type: functional, organism-based
Summary of the method: (§3)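 Hepatic PPAR-α expression measured in liver tissue of mice with high-fat-diet-induced hyperlipidemia, dosed intragastrically at 67 or 13 mg/kg. Compared with the model group. n = 6; mean ± SEM.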

Mus musculus [23] = experiment: Hypolipidemic activity in KM mouse model of Triton WR 1339-induced hyperlipidemia assessed as reduction in serum TC level at 1.086 mmol/Kg, IG administered for 1 week and measured on day 7 relative to control; type: functional; set-up: scale not given: the % may be the effect or the level left; conditions: time 1 weeks
Mus musculus [24] = experiment: Hypolipidemic activity in KM mouse model of Triton WR 1339-induced hyperlipidemia assessed as reduction in serum MDA level at 0.362 mmol/Kg, IG administered for 1 week and measured on day 7; type: functional, organism-based; conditions: time 1.0 weeks
Mus musculus [25] = experiment: Hypolipidemic activity in mouse model of HFD-induced hyperlipidemia assessed as reduction in serum TC level at 13 mg/kg, IG; type: functional, organism-based; summary of the method: as §1
Mus musculus [26] = experiment: Hypolipidemic activity in mouse model of HFD-induced hyperlipidemia assessed as reduction in number of lipid droplets in liver at 13 mg/kg, IG by oil red-O staining based assay; type: functional, organism-based; summary of the method: as §2
Mus musculus [27] = experiment: Hepatoprotective activity against mouse model of HFD-induced hyperlipidemia assessed as decrease in ALT level at 13 mg/kg, IG; type: functional, organism-based; summary of the method: as §1
Mus musculus [28] = experiment: Upregulation of PPAR-alpha expression in mouse model of HFD-induced hyperlipidemia at 13 mg/kg, IG by Western blot analysis; type: functional, organism-based; summary of the method: as §3
Mus musculus [29] = experiment: Hypolipidemic activity in mouse model of HFD-induced hyperlipidemia assessed as reduction in serum TG level at 13 mg/kg, IG; type: functional, organism-based; summary of the method: as §1
Mus musculus [30] = experiment: Hepatoprotective activity against mouse model of HFD-induced hyperlipidemia assessed as decrease in AST level at 13 mg/kg, IG; type: functional, organism-based; summary of the method: as §1
Mus musculus [31] = experiment: Hypolipidemic activity in mouse model of HFD-induced hyperlipidemia assessed as increase in serum HDL-C level at 13 mg/kg, IG relative to control; type: functional; summary of the method: as §1
Mus musculus [32] = experiment: Antioxidant activity in mouse model of HFD-induced hyperlipidemia assessed as increase in GSH-PX level at 13 mg/kg, IG; type: functional, organism-based; summary of the method: as §1
Mus musculus [33] = experiment: Hypolipidemic activity in mouse model of HFD-induced hyperlipidemia assessed as reduction in serum LDL-C level at 13 mg/kg, IG; type: functional, organism-based; summary of the method: as §1
Mus musculus [34] = experiment: Antioxidant activity in mouse model of HFD-induced hyperlipidemia assessed as decrease in MDA level at 13 mg/kg, IG; type: functional, organism-based; summary of the method: as §1

Activity (Mus musculus [1]): Active
SMILES: O=C(O)COc1ccc2c(c1)OCO2

Activity (Mus musculus [2]): Active
SMILES: CCOC(=O)CCCCOc1ccc2c(c1)OCO2

Activity (Mus musculus [7]): Dose-Dependent Effect
Activity (Mus musculus [13]): Dose-Dependent Effect
Activity (Mus musculus [2]): Active
Activity (Mus musculus [1]): Active
Activity (Mus musculus [24]): Active
SMILES: O=C(CCCCCOc1ccc2c(c1)OCO2)Oc1ccc2c(c1)OCO2
Activity (Mus musculus [3]): Active
Activity (Mus musculus [4]): Active
Activity (Mus musculus [5]): 10.4%
Activity (Mus musculus [6]): Active
Activity (Mus musculus [8]): Active
Activity (Mus musculus [9]): Active
Activity (Mus musculus [10]): Active
Activity (Mus musculus [11]): 74.1%
Activity (Mus musculus [12]): Active
Activity (Mus musculus [14]): Active
Activity (Mus musculus [15]): Active
Activity (Mus musculus [16]): 67.3%
Activity (Mus musculus [17]): Active
Activity (Mus musculus [18]): 14.3%
Activity (Mus musculus [19]): Active
Activity (Mus musculus [20]): 15%
Activity (Mus musculus [21]): 68.8%
Activity (Mus musculus [22]): Active
Activity (Mus musculus [23]): 70.1%

Activity (Mus musculus [2]): Active
Activity (Mus musculus [1]): Active
SMILES: O=C(O)CCCCCOc1ccc2c(c1)OCO2

Activity (Mus musculus [2]): Active
Activity (Mus musculus [1]): Active
SMILES: CCOC(=O)CCCCCOc1ccc2c(c1)OCO2

Activity (Mus musculus [2]): Active
Activity (Mus musculus [1]): Active
Activity (Mus musculus [24]): Active
SMILES: O=C(CCCCOc1ccc2c(c1)OCO2)Oc1ccc2c(c1)OCO2

Activity (Mus musculus [2]): Active
SMILES: CCOC(=O)COc1ccc2c(c1)OCO2

SMILES: CC(C)OC(=O)C(C)(C)Oc1ccc(C(=O)c2ccc(Cl)cc2)cc1 [FENOFIBRATE]
Activity (Mus musculus [25]): inactive
Activity (Mus musculus [26]): Active
Activity (Mus musculus [27]): inactive
Activity (Mus musculus [28]): Active
Activity (Mus musculus [29]): Active
Activity (Mus musculus [30]): inactive
Activity (Mus musculus [31]): 20%
Activity (Mus musculus [32]): Active
Activity (Mus musculus [33]): Active
Activity (Mus musculus [34]): inactive

Activity (Mus musculus [2]): Active
Activity (Mus musculus [1]): Active
SMILES: O=C(COc1ccc2c(c1)OCO2)Oc1ccc2c(c1)OCO2

Activity (Mus musculus [2]): Active
Activity (Mus musculus [1]): Active
SMILES: CCOC(=O)CCCOc1ccc2c(c1)OCO2

Activity (Mus musculus [2]): Active
Activity (Mus musculus [1]): Active
SMILES: O=C(CCCOc1ccc2c(c1)OCO2)Oc1ccc2c(c1)OCO2

Activity (Mus musculus [2]): Active
Activity (Mus musculus [1]): Active
SMILES: O=C(O)CCCCOc1ccc2c(c1)OCO2
